The test system of experiment [1] is Canis familiaris. As to the kind of experiment: Gastric antisecretory activity in food stimulated pavlov dogs by intrapouch administration. It counts as functional. The following applies: Canis lupus familiaris. A digest of the protocol: (§1)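 Adult female beagles (6–11 kg) with innervated Pavlov gastric pouches, food-deprived 14 h with water. After 30 min basal collection, prostaglandin in buffer-ethanol vehicle given into pouch via Thomas cannula; 30 min later pouch emptied and secretion stimulated by feeding canned dog food. Juice collected at 30-min intervals over 4 h; total acid output = volume × acidity. Percent reduction from control over 4 h.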

Experiment [2] concerns Rattus norvegicus. As to the kind of experiment: Compound was evaluated for diarrheagenic side effects in adult male rats by intragastric administration. Format: functional. The following applies: po. In a few lines:
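Adult Charles River male rats, 210–230 g, individually housed, fasted 24 h with water ad libitum. Logarithmically graded prostaglandin doses given orally (N = 6–12). Diarrhea scored all-or-none for 8 h after dosing.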

Experiment [3] can be described thus: Selectivity ratio was evaluated by the quotient of diarrheal ED50 value divided by antisecretory ED50 x 10 E-3. It counts as functional. A digest of the protocol:
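Quotient of diarrheal ED50 (male rats, oral graded doses, all-or-none diarrhea over 8 h) over antisecretory ED50 (Pavlov pouch beagles, intrapouch dosing, percent reduction of food-stimulated 4-h total acid output). Antisecretory ED50 from linear regression of dose-response, 3–6 doses and 2–4 dogs per dose.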

In experiment [4] the test system is Canis familiaris. The experiment can be described thus: Gastric antisecretory activity in food stimulated pavlov dogs by intrapouch administration; Inactive at 3.0 ug/Kg. Format: functional, organism-based. The following applies: Canis lupus familiaris. A digest of the protocol: as §1

The source of these data is ChEMBL document CHEMBL1125375, “Synthesis and structure-activity relationships of acyclic omega chain conjugated diene analogues of enisoprost” (1992).

Activity calls are given as the source filed them. The calls are words filed in the database; no cut-off is given here.

Take `CCCCC(C)(O)C/C=C/[C@H]1[C@H](O)CC(=O)[C@@H]1CC/C=C\CCC(=O)OC` (stereo not given in full) [ENISOPROST]: the ED50 (usually the dose that gives a 50% effect, or the effect in half of the subjects) in experiment [1] was found to be 0.023 µg/kg; in experiment [2], 49 µg/kg. Further, in experiment [3], the Ratio stood at 2.
The matching figures for `C/C=C(C)\C=C\[C@](C)(O)C/C=C/[C@H]1[C@H](O)CC(=O)[C@@H]1CC/C=C\CCC(=O)OC`: 0.016 µg/kg, 1230 µg/kg and 76.
The matching figures for `C/C=C/C=C/[C@](C)(O)C/C=C/[C@H]1[C@H](O)CC(=O)[C@@H]1CC/C=C\CCC(=O)OC`: 0.03 µg/kg, 250 µg/kg and 8.
Taken in the same sequence, the figures for `C=C/C(C)=C/[C@](C)(O)C/C=C/[C@H]1[C@H](O)CC(=O)[C@@H]1CC/C=C\CCC(=O)OC` were 0.71 µg/kg, 1030 µg/kg and 1.4.
For the compound `COC(=O)CC/C=C\CC[C@H]1C(=O)C[C@@H](O)[C@@H]1/C=C/C[C@@](C)(O)/C=C/C1=CCCC1`, the 50% effective dose (ED50) in experiment [1] was 0.02 µg/kg; in experiment [2], over 3160 µg/kg. Further, the Ratio in experiment [3] was over 158.
The matching figures for `C=C/C=C/[C@](C)(O)C/C=C/[C@H]1[C@H](O)CC(=O)[C@@H]1CC/C=C\CCC(=O)OC`: 0.007 µg/kg, 243 µg/kg and 35.
The matching figures for `C/C=C(C)/C=C/[C@](C)(O)C/C=C/[C@H]1[C@H](O)CC(=O)[C@@H]1CC/C=C\CCC(=O)OC`: 0.003 µg/kg, 185 µg/kg and 62.
For the compound `COC(=O)CC/C=C\CC[C@H]1C(=O)C[C@@H](O)[C@@H]1/C=C/C[C@@](C)(O)/C=C/C=C(C)C`, the ED50 in experiment [1] is 0.06 µg/kg; in experiment [2] it was over 3160 µg/kg. In addition, the Ratio in experiment [3] was over 53.
With `C=C(C)/C=C/[C@](C)(O)C/C=C/[C@H]1[C@H](O)CC(=O)[C@@H]1CC/C=C\CCC(=O)OC`, the ED50 is 0.002 µg/kg in experiment [1] and 420 µg/kg in experiment [2]. In experiment [3], the Ratio is 210.
In experiment [2], `C=C/C=C(\C)[C@](C)(O)C/C=C/[C@H]1[C@H](O)CC(=O)[C@@H]1CC/C=C\CCC(=O)OC` yielded an ED50 of over 3160 µg/kg. For the same compound, in experiment [4], the ED50 result is “inactive”.
In the case of `COC(=O)CC/C=C\CC[C@H]1C(=O)C[C@@H](O)[C@@H]1/C=C/C[C@@](C)(O)/C=C/C(C)=C(C)C`, the ED50 in experiment [1] was 0.06 µg/kg; in experiment [2] it was over 3160 µg/kg. Moreover, the Ratio in experiment [3] was over 53.
As to `C/C=C\C=C\[C@](C)(O)C/C=C/[C@H]1[C@H](O)CC(=O)[C@@H]1CC/C=C\CCC(=O)OC`, the 50% effective dose (ED50) was 0.009 µg/kg in experiment [1] and 306 µg/kg in experiment [2]. Besides, in experiment [3], the Ratio is 34.
